CSN deneddyl inh = inhibitors of CSN-mediated cullin deneddylation, primary screen, biochemical, fluorescence polarization, uHTS; COP9 signalosome complex subunit 5 (Homo sapiens), Q92905; Purified CSN, SCF-Nedd8-OG deneddylation; inhibition, % at 12.5 µM; actives 0.38% (n = 360,000);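 active means pattern-corrected inhibition above about 35%, with an unprinted fluorescence ratio check between 0.5 and 1.5, limit read from the data, passing the limit was not always enough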
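Assay system: Purified human Csn5 enzyme expressed in HEK293T cells | Amount: Enzyme 0.24 nM | Measured by: Fluorescence polarization readout | Medium: Tris/NaCl/DTT buffer, pH 7.5 | Compound dosing: One concentration, 12.5 µM, 0.25% DMSO | Times: 90 min incubation of compound, enzyme and substrate at room temperature | Control set: no-enzyme wells high, enzyme-with-substrate wells low | Read-out: % inhibition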
CRFBP-R2 block = antagonists of CRF-BP/CRF-R2 complex, primary screen, cell-based, HEK293, calcium dye fluorescence, uHTS; actives 0.59% (n = 350,000); inhibition, % at 11.8 µM; CRF-induced calcium fluorescence;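 active means inhibition of the ligand-induced calcium signal above about 50% at the single tested concentration, limit read from the data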
TPT1 inh = Candida albicans TPT1 enzyme inhibitors, primary screen, biochemical, fluorescence polarization; tRNA 2'-phosphotransferase TPT1 (Candida albicans SC5314); recombinant caTPT1, FP RNA substrate dephosphorylation; inhibition, % at 5 µM; actives 0.81% (n = 300,000); AID 1962, 2009;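 active means inhibition above the mean of all tested compounds plus 3 SD, set per screening campaign, cut at about 24% in these data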
CRFR2-BP ag = agonists of CRF-BP/CRF-R2 complex, primary screen, cell-based, HEK293, calcium dye fluorescence, uHTS; calcium dye fluorescence (FLIPR); percent of saturating CRF peptide response; actives 0.46% (n = 350,000); activation, % at 13.2 µM;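 active means activation of at least 50%, plus an integration ratio under a set limit after plate pattern correction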
HNF4A DNA FP = change in binding of human HNF4A to DNA, primary screen, biochemical, fluorescence polarization, FITC-DNA. 1 h. activity change, % at 10 µM. actives 0.3% (n = 360,000); in the data active means activity change above about 30%, passing the limit was not always enough
Rpn11 inh = Rpn11 (PSMD14) deubiquitinase inhibitors, primary screen, biochemical, fluorescence polarization, uHTS. actives 0.59% (n = 360,000). AID 588493, 2011. human 26S proteasome, Ub4-pepOG fluorescence polarization; 20S core pre-blocked with epoxomicin. calls only at 20 µM;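 active means inhibition at 20 µM, scaled to each plate's controls, above about 33%, limit read from the data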
Target sequence (O00487 whole entry, looked up): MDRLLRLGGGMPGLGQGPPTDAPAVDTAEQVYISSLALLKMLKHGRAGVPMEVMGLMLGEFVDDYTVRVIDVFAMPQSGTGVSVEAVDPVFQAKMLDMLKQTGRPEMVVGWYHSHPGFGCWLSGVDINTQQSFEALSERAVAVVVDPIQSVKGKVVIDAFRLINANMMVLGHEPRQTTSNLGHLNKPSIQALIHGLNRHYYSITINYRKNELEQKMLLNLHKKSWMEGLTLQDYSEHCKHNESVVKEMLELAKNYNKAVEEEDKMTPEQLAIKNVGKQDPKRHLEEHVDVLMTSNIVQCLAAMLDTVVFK
A number is an active result; – = inactive; · = no result shown; + = active, no number. A selection: hits, their analogues and other compounds. The true share with any hit is near 2.3%.

SMILES	CSN deneddyl inh	CRFBP-R2 block	TPT1 inh	CRFR2-BP ag	HNF4A DNA FP	Rpn11 inh
O=C1c2ccccc2C(=O)c2c(O)c(O)cc(O)c21	–	51.6	·	–	–	–
CCOc1ccc(S(=O)(=O)N2CCN(Cc3ccc4c(c3)OCO4)CC2)cc1OCC	–	–	–	–	–	–
Cc1ccc(-n2[nH]c(C)c(C=Nc3ccc4[nH]c(=O)[nH]c4c3)c2=O)cc1C	–	–	–	–	–	–
CCOC(=O)c1cn2nc(Oc3cccc(F)c3)ccc2n1	–	62	–	–	–	–
COc1ccc(C(=O)Nc2cc(=O)n(C)c(=O)n2C)cc1	–	104	–	–	–	–
COc1ccc(S(=O)(=O)N2CCC(C)CC2)cc1Br	–	–	–	–	–	–
CCCC(=O)Nc1ccc(-c2nc3cc(C)c(C)cc3o2)c(O)c1	–	75	–	–	–	–
CC1(C)c2[nH]c3ccccc3c2C[C@H]2C(=O)N(Cc3ccccc3)C(=O)N21	–	60	–	–	–	–
COc1ccc(C(NC(=O)c2ccc(=O)[nH]c2)C(=O)Nc2ccc(C(C)C)cc2)cc1 (stereo not given)	–	–	–	58	–	–
CCc1ccc(C2=CC(c3cc(Br)ccc3F)n3ncnc3N2)cc1 (stereo not given)	–	–	–	54	–	–
COC(=O)c1cc(C(=O)Nc2ccc(C)cn2)cc([N+](=O)[O-])c1	–	–	–	–	–	–
CC(C)N1C(=O)S/C(=C/c2ccc(Sc3nc4ccccc4[nH]3)o2)C1=O	–	–	–	–	87.7	–
CCOc1ccccc1NC(=O)C1CCC(=O)N1S(=O)(=O)c1ccc(C)cc1 (stereo not given)	–	82	·	–	–	–
Cc1ccccc1Cn1nc(C)c(NC(=O)c2cc(-c3cccs3)on2)c1C	–	57	–	–	–	–
Cc1cc(C)n(/N=C/c2c[nH]c3ccccc23)c(=O)c1C#N	–	–	–	–	–	–
COc1cccc(C(=O)CN2C(=O)C(C)(C)Oc3ccc(C(=O)N4CCOCC4)cc32)c1	–	–	–	–	–	–
O=Nc1c2cc(-c3ccccc3)[nH]nc-2c2ccccc12	–	–	·	–	–	–
O=C(CSc1nc(-c2ccc(F)cc2)cs1)N1CCOCC1	–	–	–	–	–	–
CC1=C(C(=O)N(C(C)C)C(C)C)CC(CC(=O)NC2CCCCC2)C(=O)N1Cc1ccccc1 (stereo not given)	–	59.2	·	–	–	–
CCCc1ncc(C(O)(c2ccccc2)c2ccc(C)cc2)n1C (stereo not given)	–	–	–	–	–	–
CC(=O)Nc1nc2n(n1)C(c1ccccc1)C=C(c1ccccc1)N2 (stereo not given)	–	–	–	–	–	–
NC(=O)C1CCN(C(=O)CCc2ccsc2)CC1	–	–	–	–	–	–
O=C(Nc1nnc(-c2ccccc2Cl)o1)c1nc2ccccc2s1	–	–	–	140	–	–
O=C(/C=C/c1ccc(OCCCF)cc1)Nc1ccnc(-c2ccncc2)n1	–	–	–	–	–	–
O=C(c1nc2n(n1)C(c1ccc(Cl)cc1)C=C(c1ccccc1)N2)N1CCOCC1 (stereo not given)	–	–	–	97	–	–
SMILES	CSN deneddyl inh	CRFBP-R2 block	TPT1 inh	CRFR2-BP ag	HNF4A DNA FP	Rpn11 inh
O=C(C1CCCN1C(=O)c1cccs1)N1CCN(S(=O)(=O)c2ccc(F)cc2)CC1 (stereo not given)	–	–	·	–	–	–
CCn1c(CCNC(=O)c2ccc(OC)cc2)nnc1SCc1ccc(Cl)c(Cl)c1	–	–	–	136	–	–
CCN(CC)c1ccc(/C=c2\sc3nc4ccccc4n3c2=O)c(O)c1	–	–	·	165	–	–
NS(=O)(=O)c1ccc(NC(=O)CSc2nnc(C3CC3)n2C2CC2)cc1	–	–	·	–	–	–
O=C(c1cccc(N2C(=O)c3ccccc3C2=O)c1)N1CCCCCC1	–	–	–	–	–	–
CCN1/C(=C/C=C/c2oc3ccc(-c4ccccc4)cc3[n+]2CC)Oc2ccc(-c3ccccc3)cc21	–	–	–	227	–	–
N#C/C(=C\c1cccn1-c1ccccc1)C(=O)NC1CCCCC1	–	127	–	–	–	–
CC(C)(C)NC(=O)/C(=C\c1ccc(Br)cc1)NC(=O)c1cccs1	–	–	–	–	–	–
COCCNC(=O)c1cc(-c2ccccc2)nn1Cc1cc(C)no1	–	–	·	–	–	–
O=C1CSC(c2nn(-c3ccccc3)cc2-c2cc3ccccc3oc2=O)N1Cc1ccco1 (stereo not given)	–	84	–	–	–	–
CCOc1ccccc1C(=O)NN1C(=O)C2CCCCC2C1=O (stereo not given)	–	–	–	–	–	–
Brc1ccc(-c2noc(CCc3ccccc3)n2)o1	–	61	–	–	–	–
Cc1ccc2nc(SCC(=O)Nc3ccccc3F)nc(=O)n2c1	–	–	–	–	–	–
N#CC(C#N)=C1C=C2C=C(N3CCCCCC3)CCC2CC1 (stereo not given)	–	–	·	216	–	·
CCOc1ccc(/C=C2\SC(=S)N(Nc3ccccc3)C2=O)cc1OC	–	–	–	–	–	–
COc1ccc(C2N(Cc3ccccc3)CC(=O)N2/N=C(\C)c2ccccc2)cc1 (stereo not given)	–	81	–	–	–	–
N#C/C(=C\c1cccc([N+](=O)[O-])c1)c1nnc2n1CCCCC2	–	–	–	–	–	–
CCOc1ccccc1C(=O)Nc1ccc(-n2nncc2C(C)(C)C)cc1	–	–	–	–	70	–
O=C1c2ccccc2C(=O)c2c(Nc3ccc(CCO)cc3)ccc(O)c21	–	–	–	–	–	–
O=C(Nc1cccc(Cl)c1)c1cc(N=Nc2ccc([N+](=O)[O-])cc2Cl)ccc1O	–	69	–	–	–	·
Cc1cc(O)c2c(c1O)C(=O)[C@]13C(=C2O)C(=O)[C@@H]2[C@@H](O)[C@H]1[C@@H]1[C@H](O)[C@H]3C(=O)C3=C(O)c4c(O)cc(C)c(O)c4C(=O)[C@]312	–	–	·	–	–	+
Cn1c(=O)c(=O)n(C)c2cc(S(=O)(=O)N3CCN(c4ccc(F)cc4)CC3)ccc21	–	–	–	–	–	–
CC1CN(S(=O)(=O)c2ccc(C(=O)N3CCc4ccccc43)cc2)CC(C)O1 (stereo not given)	–	110	·	–	–	–
O=C(O)COc1ccc(NC(=O)c2ccc3c(c2)C(=O)N(C2CCCCC2)C3=O)cc1	–	–	–	–	–	–
Cc1cccc(-n2cnc3c(c2=O)c2nc4ccccc4nc2n3Cc2ccco2)c1	–	–	–	–	–	–
CSc1ccccc1NC(=O)CCn1c(=O)sc2ccccc21	–	–	–	–	–	–
COc1cccc(-c2ccc(NC(=O)C3CCCN(Cc4cnn(C)c4)C3)cc2)c1 (stereo not given)	–	–	–	–	–	–

Bioassay records (PubChem BioAssay)
